According to ChEMBL document CHEMBL1629704, “Inhibition of dengue virus by an ester prodrug of an adenosine analog” (Antimicrob Agents Chemother, 2010):
Active and inactive are the calls of the source. No cut-off for these calls is given here.

Tests used:
[1] = test system: dengue virus type 2; test: Antiviral activity against Dengue virus 2 NGC infected in human A549 cells by CFI assay; type: functional, organism-based
How it was run: (§1)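 CFI assay: A549 cells seeded 2 × 10^4/well, infected next day (MOI 0.3 for DENV-2) with compound-virus mixture for 1 h, then refed with compound-containing medium. On day 2 cells were methanol-fixed at 4°C and intracellular E protein detected by ELISA (4G2 primary, HRP anti-mouse secondary). EC50 is the average of two independent experiments.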

[2] = test system: dengue virus type 1; test: Antiviral activity against Dengue virus 1 MY10245 infected in human A549 cells by CFI assay; type: functional, organism-based; how it was run: as §1
[3] = test system: dengue virus type 2; test: Antiviral activity against Dengue virus 2 MY10340 infected in human A549 cells by CFI assay; type: functional, organism-based; how it was run: as §1
[4] = test system: dengue virus type 3; test: Antiviral activity against Dengue virus 3 MY22366 infected in human A549 cells by CFI assay; type: functional, organism-based; how it was run: as §1
[5] = test system: dengue virus type 4; test: Antiviral activity against Dengue virus 4 MY22713 infected in human A549 cells by CFI assay; type: functional, organism-based; how it was run: as §1
[6] = test system: dengue virus type 2; test: Antiviral activity against Dengue virus 2 NGC infected in human PBMC cells by plaque assay; type: functional, organism-based
[7] = test system: Mus musculus; test: Cmax in CD-1 mouse assessed as NITD449 level at 24.2 mg/kg, po by LC-MS-MS analysis; type: ADME, organism-based; parameters: dose 24.2 mg/kg, route oral; settings: in vivo
How it was run: (§2)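 Female CD-1 mice given the prodrug orally, formulated in 10% ethanol, 30% PEG 400, 60% D5W. Blood from three animals at 0.08, 0.25, 0.5, 1, 2, 4, 8, 16, 24 h; heparinized plasma extracted with acetonitrile-methanol-acetic acid. Parent nucleoside was quantified by LC-MS-MS (MRM, LLOQ 9.2 ng/ml) and noncompartmental analysis was run. F = dose-corrected AUC p.o./AUC i.v., with i.v. parent at 5 mg/kg.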

[8] = test system: Mus musculus; test: Tmax in CD-1 mouse assessed as NITD449 level at 24.2 mg/kg, po by LC-MS-MS analysis; type: ADME, organism-based; parameters: dose 24.2 mg/kg, route oral; settings: in vivo; how it was run: as §2
[9] = test system: Mus musculus; test: AUC (0 to infinity) in CD-1 mouse assessed as NITD449 level at 24.2 mg/kg, po by LC-MS-MS analysis; type: ADME, organism-based, Plasma; parameters: dose 24.2 mg/kg, route oral, time infinity; settings: in vivo; how it was run: as §2
[10] = test system: Mus musculus; test: Oral bioavailability in CD-1 mouse assessed as NITD449 level at 24.2 mg/kg by LC-MS-MS analysis; type: ADME, organism-based; settings: in vivo; how it was run: as §2
[11] = test system: Rattus norvegicus; test: Cmax in Wistar rat assessed as NITD449 level at 26.5 mg/kg, po by LC-MS-MS analysis; type: ADME, organism-based; parameters: dose 26.5 mg/kg, route oral; settings: in vivo
How it was run: (§3)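 Female Wistar rats, fasted overnight until 4 h postdose, given the prodrug orally in 10% ethanol, 30% PEG 400, 60% D5W. Serial blood from groups of three at 0.17–48 h. Parent nucleoside in plasma was measured by LC-MS-MS (LLOQ 9.2 ng/ml) with noncompartmental analysis. F was corrected for dose against parent i.v. at 5.9 mg/kg.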

[12] = test system: Rattus norvegicus; test: Tmax in Wistar rat assessed as NITD449 level at 26.5 mg/kg, po by LC-MS-MS analysis; type: ADME, organism-based; parameters: dose 26.5 mg/kg, route oral; settings: in vivo; how it was run: as §3
[13] = test system: Rattus norvegicus; test: AUC (0 to infinity) in Wistar rat assessed as NITD449 level at 26.5 mg/kg, po by LC-MS-MS analysis; type: ADME, organism-based, Plasma; parameters: time infinity, dose 26.5 mg/kg, route oral; settings: in vivo; how it was run: as §3
[14] = test system: Rattus norvegicus; test: Oral bioavailability in Wistar rat assessed as NITD449 level at 26.5 mg/kg by LC-MS-MS analysis; type: ADME, organism-based; settings: in vivo; how it was run: as §3
[15] = test system: Rattus norvegicus; test: Cmax in Wistar rat assessed as NITD449 level at 84.1 mg/kg, po by LC-MS-MS analysis; type: ADME, organism-based; parameters: dose 84.1 mg/kg, route oral; settings: in vivo
How it was run: (§4)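 Fasted female Wistar rats were dosed orally with the prodrug in 20% solutol HS15, 30% PEG 300, 50% 100 mM citrate pH 3. Groups of three were serially bled 0.17–48 h. Plasma parent levels came from LC-MS-MS (MRM, LLOQ 9.2 ng/ml) and noncompartmental modeling. F used dose-corrected AUC versus parent i.v. at 5.9 mg/kg.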

[16] = test system: Rattus norvegicus; test: Tmax in Wistar rat assessed as NITD449 level at 84.1 mg/kg, po by LC-MS-MS analysis; type: ADME, organism-based; parameters: dose 84.1 mg/kg, route oral; settings: in vivo; how it was run: as §4
[17] = test system: Rattus norvegicus; test: AUC (0 to infinity) in Wistar rat assessed as NITD449 level at 84.1 mg/kg, po by LC-MS-MS analysis; type: ADME, organism-based, Plasma; parameters: time infinity, dose 84.1 mg/kg, route oral; settings: in vivo; how it was run: as §4
[18] = test system: Rattus norvegicus; test: Oral bioavailability in Wistar rat assessed as NITD449 level at 84.1 mg/kg by LC-MS-MS analysis; type: ADME, organism-based; settings: in vivo; how it was run: as §4
[19] = test system: dengue virus type 2; test: Antiviral activity against Dengue virus 2 NGC infected in african green monkey Vero cells after 48 hrs by plaque assay; type: functional, organism-based
How it was run: (§5)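 Titer reduction: Vero cells (4 × 10^5/well) infected 24 h after seeding at MOI 0.1 and treated immediately with compound. Culture medium was collected 48 h postinfection and titered by plaque assay; n = 3, mean ± SD.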

[20] = test system: Yellow fever virus; test: Antiviral activity against Yellow fever virus 17D infected in african green monkey Vero cells after 48 hrs by plaque assay; type: functional, cell-based
[21] = test system: dengue virus type 2; test: Antiviral activity against Dengue virus 2 NGC infected in african green monkey Vero cells at 12.5 uM after 48 hrs by plaque assay; type: functional; how it was run: as §5
[22] = test system: Yellow fever virus; test: Antiviral activity against Yellow fever virus 17D infected in african green monkey Vero cells at 12.5 uM after 48 hrs by plaque assay; type: functional
[23] = test system: West Nile virus; test: Antiviral activity against West Nile virus infected in african green monkey Vero cells assessed as inhibition of RNA replication after 24 hrs by luciferase assay; type: functional, organism-based
How it was run: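 Vero cells infected at MOI about 0.1 with WNV replicon-packaged virus-like particles carrying luciferase, then treated with compound. Luciferase was read 24 h postinfection, relative to mock-treated cells set at 100%; n = 3.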

[24] = test system: Hepatitis C virus; test: Antiviral activity against HCV subtype 1b infected in human Huh-7 cells after 48 hrs by luciferase assay; type: functional, organism-based; settings: Hepacivirus hominis, genotype 1b
How it was run: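 Huh-7 cells bearing a luciferase-reporting HCV genotype 1b replicon were incubated with compound. Luciferase was read at 48 h posttreatment and efficacy estimated from signal reduction; n = 3.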

[25] = test system: Chikungunya virus; test: Antiviral activity against Chikungunya virus infected in african green monkey Vero cells after 22 hrs by plaque assay; type: functional, cell-based
[26] = test system: dengue virus type 2; test: Antiviral activity against Dengue virus-2 NGC infected in hamsters BHK21 cells assessed as inhibition of viral RNA synthesis at 1 uM after 2 to 4 hrs of infection by luciferase assay; type: functional, organism-based; settings: BHK-21
[27] = test system: dengue virus type 2; test: Antiviral activity against Dengue virus-2 NGC infected in hamsters BHK21 cells assessed as inhibition of viral RNA synthesis at 3 uM after 2 to 4 hrs of infection by luciferase assay; type: functional, organism-based; settings: BHK-21
[28] = test system: dengue virus type 2; test: Antiviral activity against Dengue virus-2 NGC infected in hamsters BHK21 cells assessed as inhibition of viral RNA synthesis at 1 uM after 24 to 40 hrs of infection by luciferase assay; type: functional, organism-based; settings: BHK-21
How it was run: (§6)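 DENV-2 luciferase replicon (structural genes deleted) RNA was electroporated into BHK-21 cells, then cells were immediately incubated with compound. Luciferase was read at time points. Signals at 2–4 h p.t. reflect input translation and at 24–40 h p.t. reflect RNA synthesis; n = 3, mean ± SD.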

[29] = test system: dengue virus type 2; test: Antiviral activity against Dengue virus-2 NGC infected in hamsters BHK21 cells assessed as inhibition of viral RNA synthesis at 3 uM after 24 to 40 hrs of infection by luciferase assay; type: functional, organism-based; settings: BHK-21; how it was run: as §6
[30] = test system: dengue virus type 2; test: Antiviral activity against Dengue virus 2 NGC infected in human A549 cells after 2 days by CFI assay in presence of 40 mg/ml human serum albumin; type: functional, organism-based; settings: A549, 48 h
How it was run: (§7)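 Modified CFI: A549 cells infected with DENV-2 New Guinea C (MOI 0.3) for 1 h without compound. Inoculum then replaced with medium containing compound dilutions plus the stated HSA and/or AGP. On day 2, cells methanol-fixed and intracellular E protein detected by ELISA (4G2 primary, HRP anti-mouse secondary); EC50 derived.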

[31] = test system: dengue virus type 2; test: Antiviral activity against Dengue virus 2 NGC infected in human A549 cells after 2 days by CFI assay in presence of 2 mg/ml alpha-1-acid glycoprotein; type: functional, organism-based; settings: A549, 48 h; how it was run: as §7
[32] = test system: dengue virus type 2; test: Antiviral activity against Dengue virus 2 NGC infected in human A549 cells after 2 days by CFI assay in presence of 40 mg/ml human serum albumin and 2 mg/ml alpha-1-acid glycoprotein; type: functional, organism-based; settings: A549, 48 h; how it was run: as §7
[33] = test system: dengue virus type 2; test: Antiviral activity against Dengue virus 2 TSV01 infected in AG129 mouse assessed as reduced viremia by 3 mg/kg, po BID for 3 days measured on day 4 by plaque assay; type: functional
How it was run: (§8)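 AG129 mice (lacking IFN-α/β and IFN-γ receptors) were inoculated i.p. with 2 × 10^6 PFU DENV-2 in 0.4 ml. Immediately afterwards, 0.2 ml compound in ethanol-PEG-D5W (10:30:60) was given by oral gavage twice daily for 3 days. Day-4 blood viremia was measured by plaque assay; 6 or 8 mice per group.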

[34] = test system: dengue virus type 2; test: Antiviral activity against Dengue virus 2 TSV01 infected in AG129 mouse assessed as reduced viremia by 10 mg/kg, po BID for 3 days measured on day 4 by plaque assay; type: functional; how it was run: as §8
[35] = test system: dengue virus type 2; test: Antiviral activity against Dengue virus 2 TSV01 infected in AG129 mouse assessed as reduced viremia by 25 mg/kg, po BID for 3 days measured on day 4 by plaque assay; type: functional; how it was run: as §8
[36] = test system: Rattus norvegicus; test: Toxicity in Wistar rat at 10 mg/kg/day, po for 2 weeks; type: organism-based; parameters: route oral; settings: in vivo, 336 h
How it was run: (§9)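 Male Wistar rats, 10 weeks old, dosed orally daily for 2 weeks; five per dose group. Clinical signs, body weight and mortality were monitored.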

[37] = test system: Rattus norvegicus; test: Toxicity in Wistar rat at 30 mg/kg/day, po for 2 weeks; type: organism-based; parameters: route oral; settings: in vivo, 336 h; how it was run: as §9
[38] = test system: Rattus norvegicus; test: Toxicity in Wistar rat at 75 mg/kg/day, po for 2 weeks; type: organism-based; parameters: route oral; settings: in vivo, 336 h; how it was run: as §9

C#C[C@@]1(O)[C@H](OC(=O)C(C)C)[C@@H](COC(=O)C(C)C)O[C@H]1n1cc(C(N)=O)c2c(N)ncnc21
EC50 [1]: 0.69 µM | EC50 [2]: 0.54 µM | EC50 [3]: 0.57 µM | EC50 [4]: 0.54 µM | EC50 [5]: 0.71 µM | EC50 [6]: 0.1 µM | Cmax [7]: 6.01 µM | Tmax [8]: 4.8 min | AUC [9]: 12.6 µM·h | F [10]: 32% | Cmax [11]: 3.65 µM | Tmax [12]: 30 min | AUC [13]: 13.7 µM·h | F [14]: 13% | Cmax [15]: 14.2 µM | Tmax [16]: 30 min | AUC [17]: 33.5 µM·h | F [18]: 10% | Activity [19]: Active | Activity [20]: Active | fold change (FC) [21]: 1000 | fold change (FC) [22]: 100 | Activity [23]: Active | Activity [24]: Active | Activity [25]: Active | Activity [26]: Active | Activity [27]: Active | Activity [28]: Active | Activity [29]: Active | EC50 [30]: 0.79 µM | EC50 [31]: 0.76 µM | EC50 [32]: 0.85 µM | fold change (FC) [33]: 2.7 | fold change (FC) [34]: 4.4 | fold change (FC) [35]: 30 | Activity [36]: Non-toxic | Activity [37]: Toxic | Activity [38]: Toxic
